Test results published in ChEMBL document CHEMBL5370536, “Design, synthesis, and biological activity of dual monoamine oxidase A and heat shock protein 90 inhibitors, N-Methylpropargylamine-conjugated 4-isopropylresorcinol for glioblastoma” (Eur J Med Chem, 2023).
pIC50: −log10 of the molar value.

Assays:
[1] = biological target: T1, Amine oxidase [flavin-containing] A (Mus musculus, UniProt Q64133); test: Inhibition of MAO A in mouse GL26 cells preincubated for 20 mins followed by 14C-labeled 5-hydroxytryptamine addition and measured after 20 mins by scintillation counter analysis; type: cell-based
T1 sequence (Q64133 whole entry): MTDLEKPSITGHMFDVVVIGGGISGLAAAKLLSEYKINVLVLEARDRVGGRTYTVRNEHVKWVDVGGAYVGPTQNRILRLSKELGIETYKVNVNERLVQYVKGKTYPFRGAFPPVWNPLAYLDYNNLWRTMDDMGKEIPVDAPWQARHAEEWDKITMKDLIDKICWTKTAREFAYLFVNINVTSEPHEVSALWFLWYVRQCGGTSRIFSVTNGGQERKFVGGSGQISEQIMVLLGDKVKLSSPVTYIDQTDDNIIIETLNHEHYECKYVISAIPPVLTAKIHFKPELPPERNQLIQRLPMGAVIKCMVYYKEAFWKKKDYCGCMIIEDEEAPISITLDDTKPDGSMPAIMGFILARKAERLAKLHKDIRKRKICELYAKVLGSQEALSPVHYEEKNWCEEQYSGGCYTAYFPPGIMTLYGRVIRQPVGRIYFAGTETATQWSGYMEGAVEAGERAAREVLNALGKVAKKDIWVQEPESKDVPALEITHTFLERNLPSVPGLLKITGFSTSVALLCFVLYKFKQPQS

[2] = Antiproliferative activity against mouse GL26 cells assessed as inhibition of cell growth measured after 48 hrs by MTT assay; type: functional, cell-based; conditions: GL26, 48 h
Summary of the method: (§1)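 Cells plated at 5×10³ per well 24 h before compound and grown in DMEM with 10% FBS at 37°C, 5% CO₂. After 48 h exposure, the medium was replaced with 0.5 mg/mL MTT for 3 h. Formazan was dissolved in DMSO and read at 570 nm.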

U-251 = test: Antiproliferative activity against human Temozolomide-resistant U-251 cells assessed as inhibition of cell growth measured after 48 hrs by MTT assay; type: functional, cell-based; conditions: U-251, 48 h; summary of the method: as §1
[3] = biological target: Heat shock protein HSP 90-alpha (Homo sapiens, UniProt P07900); test: Inhibition of human recombinant HSP90alpha preincubated for 30 mins followed by FITC-GM addition and mesured after 3 hrs by fluorescence polarization assay

SMILES	pIC50 [1]	pIC50 [2]	pIC50 (U-251)	pIC50 [3]
C#CCN(C)CCCOc1ccc(NC(=O)c2cc(C(C)C)c(O)cc2O)cc1Cl	6.96	< 5.00	< 5.00	< 5.00
C#CCN(C)CCCOc1ccc(N(CCC)C(=O)c2cc(C(C)C)c(O)cc2O)cc1Cl	5.41	5.07	< 5.00	6.77
C#CCN(C)CCCOc1cc(N(CC)C(=O)c2cc(C(C)C)c(O)cc2O)ccc1Cl	< 5.00	–	–	–
C#CCN(C)CCCOc1cccc(NC(=O)c2cc(C(C)C)c(O)cc2O)c1Cl	5.63	–	–	–
